# How the values were obtained:
# Type in all cases: functional
# Conditions in all cases: Homo sapiens
# [1] = tested on: Panel leukemia (Carcinoma cell lines); test: Lethal concentration was determined against Leukemia cell line
# Summary of the method: (§1)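 NCI 60-cell-line in vitro screen run at the National Cancer Institute on a submitted sample of about 5 mg. The screen yields mean graph data: LC50 (50% lethal concentration), GI50 and TGI. The LC50 values reported are averages over the cell lines of each cancer type.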
# Melanoma cell = test: Lethal concentration was determined against Melanoma cell line; summary of the method: as §1
# CNS carcinoma cell = test: Lethal concentration was determined against CNS cancer cell line; summary of the method: as §1
# Ovarian carcinoma cell = test: Lethal concentration was determined against Ovarian cancer cell line; summary of the method: as §1
# NSCLC = test: Lethal concentration was determined against NSC lung cancer cell line; summary of the method: as §1
# Renal cancer cell line = test: Lethal concentration was determined against Renal cancer cell line; summary of the method: as §1
# Colon carcinoma cell = test: Lethal concentration was determined against Colon cancer cell line; summary of the method: as §1
SMILES,LC50 (50% lethal concentration) [1] [µM],LC50 (50% lethal concentration) (Melanoma cell) [µM],LC50 (CNS carcinoma cell) [µM],LC50 (50% lethal concentration) (Ovarian carcinoma cell) [µM],LC50 (NSCLC) [µM],LC50 (50% lethal concentration) (Renal cancer cell line) [µM],LC50 (Colon carcinoma cell) [µM]
Cn1c(CCl)nc2c1C(=O)c1c(nc(CCl)n1C)C2=O,4.37,5.01,5.01,10,4.47,6.31,
Cc1nc2c(n1C)C(=O)c1c(nc(CCl)n1C)C2=O,12.9,5.89,15.8,25.1,12.3,15.8,6.31
CC(=O)NC1=C(C)C(=O)c2c(nc3n2CCC3OC(C)=O)C1=O (centres undefined),100,12.6,25.1,15.8,20,15.8,31.6
O=C1c2nc3n(c2C(=O)c2c1nc1n2CCC1)CCC3,100,15.8,63.1,50.1,39.8,79.4,50.1
CC(=O)OC1CCn2c1nc1c2C(=O)c2c(nc3n2CCC3OC(C)=O)C1=O (centres undefined),2.51,2.57,3.16,3.98,3.98,6.31,3.8

# — ChEMBL document CHEMBL1133703, “Inhibitors of topoisomerase II based on the benzodiimidazole and dipyrroloimidazobenzimidazole ring systems: controlling DT-diaphorase reductive inactivation with steric bulk” (2000)
